Compound activity as filed in PubChem BioAssay.
Hep lipid drop – inhibitors of hepatocyte lipid droplet formation, primary screen, imaging, high-throughput imaging, BODIPY stain | inhibition, % at 6.5 µM | 0.4% of 240,000 active | AML12 mouse hepatocytes, oleate lipid droplets;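 active means lipid droplet intensity inhibited by at least 50%, with more than 500 cells counted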
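Material – AML12 mouse liver cells · Also added – oleate loading, 100 µM · Compound dosing – 6.5 µM single-point dosing · Times – overnight treatment with compound plus oleate · Measured by – fluorescence imaging, 20x objective, two fields per well · Read-out – percent inhibition of filter-corrected integrated lipid droplet intensity per well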
ANO1 activ – TMEM16A chloride channel activators or potentiators, primary screen, cell-based, HTS; Anoctamin-1 (Mus musculus), Q8BHY3; HEK293 TMEM16A/YFP-H148Q/I152L, iodide quench fluorescence; stronger effect = lower value; B-score at 10 µM; 0.3% of 340,000 active; AID 623877, 2012;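 active means fluorescence-ratio B-score plate-corrected deviation score at least 3 library SD below zero, with starting fluorescence score within 5 deviations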;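 further: channel opened by trigger with iodide after compound preincubation; score built on the fluorescence ratio of max minus min over baseline; more negative score means more quench and so TMEM16A activation or potentiation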
Target sequence (Q8BHY3 whole entry, looked up): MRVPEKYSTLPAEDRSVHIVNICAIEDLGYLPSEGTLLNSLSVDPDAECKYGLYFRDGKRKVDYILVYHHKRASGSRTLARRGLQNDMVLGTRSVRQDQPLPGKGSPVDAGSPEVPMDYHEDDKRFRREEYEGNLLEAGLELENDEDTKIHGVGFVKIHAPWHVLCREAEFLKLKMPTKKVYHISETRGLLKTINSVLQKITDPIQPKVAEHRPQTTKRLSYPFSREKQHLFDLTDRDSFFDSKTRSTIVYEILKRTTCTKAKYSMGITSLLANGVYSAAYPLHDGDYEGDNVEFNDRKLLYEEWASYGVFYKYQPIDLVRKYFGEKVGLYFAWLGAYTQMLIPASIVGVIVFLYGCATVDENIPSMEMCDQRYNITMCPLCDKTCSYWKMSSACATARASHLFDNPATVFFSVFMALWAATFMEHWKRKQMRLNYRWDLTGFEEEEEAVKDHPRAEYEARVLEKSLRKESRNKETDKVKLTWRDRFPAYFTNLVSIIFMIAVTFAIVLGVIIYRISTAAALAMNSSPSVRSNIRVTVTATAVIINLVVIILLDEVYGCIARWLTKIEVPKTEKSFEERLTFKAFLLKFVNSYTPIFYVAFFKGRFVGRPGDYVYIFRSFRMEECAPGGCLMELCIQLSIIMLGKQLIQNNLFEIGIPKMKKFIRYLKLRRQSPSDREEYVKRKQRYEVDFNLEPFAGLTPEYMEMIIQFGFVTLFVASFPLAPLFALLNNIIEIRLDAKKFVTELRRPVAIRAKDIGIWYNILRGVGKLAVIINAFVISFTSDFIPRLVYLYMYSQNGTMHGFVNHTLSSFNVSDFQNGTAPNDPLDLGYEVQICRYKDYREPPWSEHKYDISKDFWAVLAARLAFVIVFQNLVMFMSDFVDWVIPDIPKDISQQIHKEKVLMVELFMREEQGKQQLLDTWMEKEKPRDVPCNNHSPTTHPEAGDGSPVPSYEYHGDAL
UPR XBP1 act – activators of adaptive XBP1 UPR arm, primary screen, cell-based, CHO-XBP1 luciferase reporter, luminescence, uHTS; IRE1-XBP1 UPR activation; percent of tunicamycin response, DMSO as zero; AID 463104, 2010; 0.33% of 330,000 active; activation, % at 20 µM;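 active means versus positive control, 20 µM dose yields 30% or more activation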
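Material: CHO-XBP1 cells stably carrying IRE1-XBP1-driven luciferase reporter | Medium: F12 with 10% serum | Compound dosing: 20 µM single concentration, DMSO 1% | Incubation: Overnight seeding at 37 °C, 6 h compound treatment at 37 °C | Detection: Steady-Glo luminescence read | Read-out basis: % activation of reporter signal versus tunicamycin and DMSO controls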
CHOP inh – inhibitors of CHOP promoter induction, primary screen, cell-based, unfolded protein response, luciferase reporter; 3.8% of 220,000 active; CHO-K1 CHOP-promoter luciferase, tunicamycin-induced, 15-18 h; inhibition, % at 10 µM; AID 2732, 2010;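 active means compounds that reduced the stress-induced luciferase reporter signal by more than about 70% of percent inhibition, limit read from the data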
CHOP UPR activ – activators of apoptotic CHOP UPR arm, primary screen, cell-based, CHO-CHOP luciferase reporter, luminescence, uHTS | 0.34% of 330,000 active | UPR activation; percent of tunicamycin response over DMSO baseline | activation, % at 10 µM;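 active means at 10 µM dose, activation of 40% or more, normalized to positive control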
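Dosing – one dose, 10 µM in 0.5% DMSO · System – CHO-CHOP cells, stable luciferase reporter of PERK-eIF2a-CHOP signalling · Input – 500 cells/well · Control set – tunicamycin 10 µg/mL final as positive, DMSO-only wells as negative · Timing – 6 h compound treatment, 37 °C · Measure – % activation vs tunicamycin · Technique – luminescence read with Steady-Glo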
TMEM16A inh – TMEM16A chloride channel inhibitors, primary screen, cell-based, HTS; 1.2% of 310,000 active; AID 588511, 2011; Anoctamin-1 (Mus musculus), Q8BHY3; normalized B-score (activity score, 25-100; higher = stronger inhibition) at 10 µM; HEK293 TMEM16A/YFP iodide influx fluorescence, ionomycin;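 active means ratio plate-corrected score three or more library SD toward inhibition, starting fluorescence score within five deviations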;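 further: score derived from kinetic fluorescence span divided by baseline fluorescence per well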
Each line names hits and unclear results; the compound was inactive in the other large screens. Most compounds without a hit are left out; they make up all but 4.2% or so of the library.

COc1ccccc1-c1ccc(SCc2ccccc2)nn1	none
C[C@H]1CC[C@H]2C(=O)N3[C@H](c4ccccc4Br)[C@@H](C)CC[C@H]3C(=O)N2[C@@H]1c1ccccc1Br	CHOP inh 85 (no result: ANO1 activ)
COC(=O)c1ccc2nc(-c3ccc(S(C)(=O)=O)cc3)cn2c1	none (no result: Hep lipid drop)
Cc1ccsc1C(=O)OCC(=O)c1ccc(OC(F)F)cc1	none (no result: Hep lipid drop, CHOP inh, TMEM16A inh)
CCN(CC)S(=O)(=O)c1cccc(NC(=O)CCSc2ccc(Cl)cc2)c1	none (no result: UPR XBP1 act, CHOP UPR activ)
CN1CCC2(CC1)N=C(c1ccc(F)cc1)C(=S)N2C(=O)c1ccc(C(C)(C)C)cc1	CHOP inh 81
O=C(Nc1ccc(Cl)cc1)C1C2CCC3C(CCC21)C3(Cl)Cl (centres undefined)	CHOP inh 72 (no result: Hep lipid drop, UPR XBP1 act, CHOP UPR activ, TMEM16A inh)
CCn1c(SCC(=O)Nc2sc3c(c2C#N)CCC(C(C)(C)C)C3)nnc1-c1ccco1 (centres undefined)	CHOP inh 77.9 (no result: Hep lipid drop)
Cc1c(C(=O)Nc2ccccc2)cn2c(nc3ccccc32)c1C#N	none
O=[N+]([O-])c1ccccc1OCCCn1cnc2ccccc21	none (no result: Hep lipid drop, UPR XBP1 act, CHOP UPR activ, TMEM16A inh)
CCCn1c2ccc(C)cc2c2n[nH]c(=S)nc21	none (no result: CHOP inh)
CCOC(=O)c1ccccc1NC(=O)COC(=O)CN1C(=O)C2CC=CCC2C1=O (centres undefined)	none (no result: CHOP inh)
Nc1c(-c2ccc(Cl)cc2)cnn1-c1cccc([N+](=O)[O-])c1	CHOP inh 78 (no result: Hep lipid drop)
Cc1ccc(C(=O)OCn2ncc(Cl)c(Cl)c2=O)cc1	CHOP inh 107 (no result: Hep lipid drop)
COc1ccc(CNC(=O)CN2C(=O)NC(c3ccccc3)(c3ccccc3)C2=O)cc1OC	none (no result: Hep lipid drop, UPR XBP1 act, CHOP inh, CHOP UPR activ, TMEM16A inh)
CC(C)(C)OC(=O)NCCc1nnc(SCc2ccccc2Cl)o1	none (no result: Hep lipid drop)
Cc1ccc(N=Nc2ccc(O)c3ncccc23)cc1	none (no result: UPR XBP1 act, CHOP UPR activ)
Cc1ccc(Sc2ccc(NC(=O)CCN3C(=O)NC4(CCCC4)C3=O)cc2)c(C)c1	ANO1 activ -24 (no result: Hep lipid drop, CHOP inh, TMEM16A inh)
N#CC(=C(\N)Sc1ccccc1N)/C(C#N)=C(/N)Sc1ccccc1N	none (no result: Hep lipid drop, ANO1 activ, UPR XBP1 act, CHOP UPR activ, TMEM16A inh)
O=C(c1cnn2c(C(F)(F)F)cc(-c3cccs3)nc12)N1CCOCC1	none
CCOC(=O)c1c(C)[nH]c2ccc(O)cc12	none (no result: Hep lipid drop)
CN(C)c1nc(NCc2ccccc2)nc(SCC(=O)Nc2ccccc2)n1	none (no result: Hep lipid drop)
Clc1ccc2c(NNc3ccccc3Cl)ccnc2c1	none (no result: Hep lipid drop)
Cc1[nH]c2ccccc2c1C(=O)/C=C/c1ccccc1Cl	CHOP inh 90.1
S=C(c1ccc(-c2cc(Cl)ccc2Cl)o1)N1CCCCC1	none
Cc1ccc(-n2cnc3c(=O)[nH]cnc32)cc1[N+](=O)[O-]	none (no result: Hep lipid drop, UPR XBP1 act, CHOP inh, CHOP UPR activ, TMEM16A inh)
S=C(NCc1ccco1)N1CCN(C(c2ccccc2)c2ccccc2)CC1	CHOP inh 72 (no result: Hep lipid drop)
CC(C)OC(=O)c1cc2c(ccn2C)n1CC(=O)N(Cc1ccccc1)c1ccc(F)cc1	CHOP inh 71
Cc1ccc(S(=O)(=O)N2CCC(=O)N(C(COCc3ccc(Cl)cc3Cl)Cc3ccccc3)CC2)cc1 (centres undefined)	ANO1 activ -29
Cn1c(C2CCCCC2)nc2c1c(=O)[nH]c(=O)n2Cc1ccccc1	CHOP inh 71.5
O=C(Nc1nnc(-c2cccs2)s1)c1cccc(F)c1	CHOP inh 93
CCCCCCC(C)n1cc(C(C)=O)c(=O)[nH]c1=O (centres undefined)	TMEM16A inh 100 (no result: Hep lipid drop)
CCOc1ccc(NS(=O)(=O)c2ccc(-c3coc(C)n3)cc2)cc1	none (no result: CHOP inh)
COc1ccc(S(=O)(=O)N2CCC3(CC2)OCCN3S(=O)(=O)c2c(C)cc(C)cc2C)cc1	none (no result: Hep lipid drop, CHOP inh)
Cc1ccc(CNC(=O)C2(NC(=O)Nc3ccc(C)cc3)CCCCC2)cc1	CHOP inh 79 (no result: Hep lipid drop)
CCC(=O)OCCNc1cc(Sc2nc3ccccc3s2)c2nonc2c1[N+](=O)[O-]	CHOP inh 112.5 (no result: Hep lipid drop)
